Published values pooled from the literature.

Structure (SMILES)	species	sample	route	dose	setting	Tmax [min]
NCc1ccc(-c2nn(Cc3ccccc3)c3ccccc23)o1	male CD-1 mouse	plasma	intraperitoneal	30 mg/kg	–	30
COC1=CC(c2ccc[nH]2)=N/C1=C\c1cc(Cc2ccc(OC(F)(F)F)cc2)c(C)[nH]1.Cl	male CD-1 mouse	liver	oral	40 mg/kg	single dose	1440
CN(C)C(=O)c1cc2cnc(Nc3ccc(-c4ccc5c(=O)cc(N6CCOCC6)oc5c4)cc3)nc2n1C1CCCC1.Cl	BALB/c mouse	plasma	intravenous	2 mg/kg	–	6
NCc1ccc(-c2nn(Cc3ccncc3)c3ccccc23)o1	male CD-1 mouse	plasma	oral	10 mg/kg	–	30
OCc1nc2ccc(NCc3ccc(C(F)(F)F)cc3)cc2[nH]1	male BALB/c mouse	plasma	intravenous	1 mg/kg	–	15
Cc1ccc(CCC(=O)Nc2nnc(S(N)(=O)=O)s2)cc1	male BALB/c mouse	plasma	oral	20 mg/kg	–	10
COCC(=O)N1CCc2[nH]c3c(Cl)c(Cl)ccc3c2[C@@H]1C	C57BL/6 mouse	blood	oral	20 mg/kg	–	25
CC[C@H](C)[C@H](NC(=O)[C@H](CCC(=O)O)NC(=O)[C@H](CO)NC(=O)[C@@H](NC(=O)[C@@H](N)CO)C(C)C)C(=O)N[C@@H](CCC(N)=O)C(=O)N[C@@H](CC(C)C)C(=O)N[C@@H](CCSC)C(=O)N[C@@H](Cc1cnc[nH]1)C(=O)N[C@@H](CC(N)=O)C(=O)N[C@@H](CC(C)C)C(=O)NCC(=O)N[C@@H](CCCCN)C(=O)N[C@@H](Cc1cnc[nH]1)C(=O)N[C@@H](CC(C)C)C(=O)N[C@@H](CC(N)=O)C(=O)N[C@@H](CO)C(=O)N[C@@H](CCSC)C(=O)N[C@@H](CCC(=O)O)C(=O)N[C@@H](CCCNC(=N)N)C(=O)N[C@H](C(=O)N[C@@H](CCC(=O)O)C(=O)N[C@@H](Cc1c[nH]c2ccccc12)C(=O)N[C@@H](CC(C)C)C(=O)N[C@@H](CCCNC(=N)N)C(=O)N[C@@H](CCCCN)C(=O)N[C@@H](CCCCN)C(=O)N[C@@H](CC(C)C)C(=O)N[C@@H](CCC(N)=O)C(=O)N[C@@H](CC(=O)O)C(=O)N[C@H](C(=O)N[C@@H](Cc1cnc[nH]1)C(=O)N[C@@H](CC(N)=O)C(=O)N[C@@H](Cc1ccccc1)C(N)=O)C(C)C)C(C)C	female CD-1 mouse	serum	intravenous	10 nmol/kg	–	1.8
CCn1c(=O)c(-c2cc(NC(=O)Nc3ccccc3)c(F)cc2Br)cc2cnc(NC)cc21	male mouse	plasma	oral	15 mg/kg	single dose	60
OCc1ccc(-c2nn(Cc3ccccc3)c3ccccc23)o1	male CD-1 mouse	plasma	oral	10 mg/kg	–	15
COc1cc(C2C3=C(COC3=O)N(CCO)c3cc4c(cc32)CCC4)cc(OC)c1OC (stereo not shown)	female C57BL/6 mouse	plasma	intraperitoneal	50 mg/kg	–	60
COC1=CC(c2ccc[nH]2)=N/C1=C\c1[nH]c(Cc2ccc(OC(F)(F)F)cc2)cc1Cc1ccc(OC(F)(F)F)cc1	male CD-1 mouse	plasma	oral	40 mg/kg	single dose	240
FC(F)(F)CN1CC(n2cc(Oc3ccn4nc(Cl)cc4n3)cn2)C1	FVB mouse	blood	oral	–	single dose	30
Cc1[nH]c(C)c(S(=O)(=O)Nc2ccc(C(F)(F)F)c(Cl)c2)c1C(=O)N1CCC(F)(F)C1	male CD-1 mouse	brain	intraperitoneal	40 mg/kg	–	60
NCc1cc2c(cc1F)C(=O)N(C1CCC(=O)NC1=O)C2 (stereo not shown)	male CD-1 mouse	plasma	oral	10 mg/kg	–	48
Cc1ccc(OCC(=O)N[C@@H](Cc2c[nH]c3ccccc23)C(=O)OC(C)C)cc1	male Sprague-Dawley mouse	plasma	intravenous	10 mg/kg	–	48
